ChEMBL document CHEMBL3585348, “Armochaetoglobins A-J: Cytochalasan Alkaloids from Chaetomium globosum TW1-1, a Fungus Derived from the Terrestrial Arthropod Armadillidium vulgare” (J Nat Prod, 2015)

Assays:
[1] = tested on: HL-60; test: Cytotoxicity against human HL60 cells assessed as cell viability after 48 hrs by MTS assay; type: functional, cell-based; conditions: HL-60, 48 h
Summary of the method: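 HL-60 suspension cells grown in DMEM or RPMI1640 with 10% FBS at 37 °C in 5% CO2, seeded at 1 × 10^5 cells/mL just before dosing. Exposure was 48 h, in triplicate, at 0.0625–40 μM (five concentrations), with cisplatin and paclitaxel controls. MTS (5 mg/mL) was added for 4 h at 37 °C, followed by 10% SDS lysis and OD at 595 nm.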

[2] = tested on: MCF7; test: Cytotoxicity against human MCF7 cells assessed as cell viability after 48 hrs by MTS assay; type: functional, cell-based; conditions: MCF7, 48 h
Summary of the method: (§1)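 Adherent cells grown in DMEM or RPMI1640 with 10% FBS at 37 °C in 5% CO2, seeded in 96-well plates, and left to adhere 12 h. Compounds were added at 0.0625, 0.32, 1.6, 8 and 40 μM for 48 h, in triplicate, with cisplatin and paclitaxel as positive controls. MTS (5 mg/mL) was added for 4 h at 37 °C, cells lysed in 10% SDS, and OD read at 595 nm.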

[3] = tested on: SW480; test: Cytotoxicity against human SW480 cells assessed as cell viability after 48 hrs by MTS assay; type: functional, cell-based; conditions: SW480, 48 h; summary of the method: as §1
[4] = Cytotoxicity against human BEAS2B cells assessed as cell viability after 48 hrs by MTS assay; type: cell-based; conditions: BEAS-2B
Summary of the method: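 Noncancerous human bronchial epithelial BEAS-2B cells grown in DMEM or RPMI1640 with 10% FBS at 37 °C in 5% CO2, seeded in 96-well plates and allowed 12 h to adhere before compound addition. Viability was read after adding MTS (5 mg/mL) for 4 h at 37 °C, lysing in 10% SDS, and measuring formazan OD at 595 nm.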

[5] = tested on: SMMC-7721; test: Cytotoxicity against human SMMC7721 cells assessed as cell viability after 48 hrs by MTS assay; type: functional, cell-based; conditions: SMMC-7721, 48 h; summary of the method: as §1
[6] = tested on: A549; test: Cytotoxicity against human A549 cells assessed as cell viability after 48 hrs by MTS assay; type: functional, cell-based; conditions: A549, 48 h; summary of the method: as §1

SMILES | IC50 [1] | IC50 [2] | IC50 [3] | IC50 [4] | IC50 [5] | IC50 [6]
C/C(=C\C(C)C/C=C/[C@H]1[C@@H]2O[C@]2(C)[C@@H](C)[C@H]2[C@H](Cc3c[nH]c4ccccc34)NC(=O)[C@]21C(=O)CCCO)CO (stereo not given in full) | 16.5 µM | > 40 µM | > 40 µM | 23.1 µM | 19.4 µM | 30.9 µM
C/C(C=O)=C\C(C)C/C=C/[C@H]1[C@@H]2O[C@]2(C)[C@@H](C)[C@H]2[C@H](Cc3c[nH]c4ccccc34)NC(=O)[C@]21C(=O)CCCO (stereo not given in full) | 11.9 µM | > 40 µM | > 40 µM | 15.5 µM | 10.6 µM | 16.3 µM
C/C(C=O)=C\C(C)C/C=C/[C@H]1[C@@H]2O[C@]2(C)[C@@H](C)[C@H]2[C@H](Cc3c[nH]c4ccccc34)NC(=O)[C@]21C(=O)CCC(=O)O (stereo not given in full) | > 40 µM | > 40 µM | > 40 µM | > 40 µM | 25 µM | > 40 µM
COC(=O)CCC(=O)[C@@]12C(=O)N[C@@H](Cc3c[nH]c4ccccc34)[C@@H]1[C@H](C)[C@@]1(C)O[C@H]1[C@@H]2/C=C/CC(C)/C=C(\C)C=O (stereo not given in full) | 14 µM | 22.7 µM | 38.2 µM | 5.68 µM | 10.8 µM | 19.8 µM
C/C1=C\[C@@H](C)C/C=C/[C@H]2C=C(CO)[C@@H](C)[C@H]3[C@H](Cc4c[nH]c5ccccc45)NC(=O)[C@]32C(=O)CCC(=O)C1 | > 40 µM | > 40 µM | > 40 µM | > 40 µM | > 40 µM | > 40 µM
CC1=C[C@@H]2/C=C/C[C@H](C)/C=C(\C)C(=O)[C@@H](O)CCC(=O)[C@]23C(=O)N[C@@H](Cc2c[nH]c4ccccc24)[C@@H]3[C@@H]1C | 12.6 µM | 14.8 µM | 20.6 µM | 16 µM | 13.8 µM | 14.3 µM
C/C1=C\[C@@H](C)C/C=C/[C@H]2C=C(CO)[C@@H](C)[C@H]3[C@H](Cc4c[nH]c5ccccc45)NC(=O)[C@]32C(=O)/C=C/C(=O)[C@@H]1O | 3.31 µM | 4.06 µM | 3.9 µM | 3.34 µM | 9.83 µM | 8.01 µM
CC1=C[C@@H]2/C=C/C[C@H](C)/C=C(\C)[C@@H](O)[C@@H](O)CCC(=O)[C@]23C(=O)N[C@@H](Cc2c[nH]c4ccccc24)[C@@H]3[C@@H]1C | > 40 µM | > 40 µM | > 40 µM | > 40 µM | > 40 µM | > 40 µM
C/C1=C\[C@@H](C)C/C=C/[C@H]2[C@H](O)[C@@]3(C)O[C@@]4(Cc5c[nH]c6ccccc56)NC(=O)[C@]2(C(=O)CCC(=O)C1=O)[C@H]4[C@@H]3C | 18.2 µM | 19.1 µM | 35.3 µM | 16.6 µM | 17.4 µM | 17.7 µM
CC(=O)O[C@H]1C(=O)[C@@]2(C)[C@H]([C@H](OC(=O)c3ccccc3)[C@]3(O)C[C@H](OC(=O)[C@H](O)[C@@H](NC(=O)c4ccccc4)c4ccccc4)C(C)=C1C3(C)C)[C@]1(OC(C)=O)CO[C@@H]1C[C@@H]2O [PACLITAXEL] | < 0.008 µM | < 0.008 µM | < 0.008 µM | 0.58 µM | < 0.008 µM | < 0.008 µM
